Data as given in ChEMBL document CHEMBL1148449, “Discovery, modeling, and human pharmacokinetics of N-(2-acetyl-4,6-dimethylphenyl)-3-(3,4-dimethylisoxazol-5-ylsulfamoyl)thiophene-2-carboxamide (TBC3711), a second generation, ETA selective, and orally bioavailable endothelin antagonist” (J Med Chem, 2004).
Where a SMILES comes first, the peptide text is derived from it. [ ]: non-standard residue; d: D form. The star is where a group is joined. Piperazinyl(4-Ph) = c1ccc(N2CCN(*)CC2)cc1; dGly(2-thienyl) = N[C@@H](C(=O)O)c1cccs1

How the values were obtained:
[1] = Cmax in rat plasma after oral dose (50 mg/Kg); format: ADME, organism-based; design: dose 50 mg/Kg, route oral
Method in brief: (§1)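 Rats given 50 mg/kg orally. Plasma was separated at once by centrifugation and stored at -80 °C. Proteins were precipitated with acetonitrile and drug measured by HPLC to give Cmax, AUC and t1/2.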

[2] = target: T1, Endothelin-1 receptor (Homo sapiens, UniProt P25101); assay: Displacement of [125I]ET-1 from Endothelin A receptor
T1 sequence (P25101 whole entry): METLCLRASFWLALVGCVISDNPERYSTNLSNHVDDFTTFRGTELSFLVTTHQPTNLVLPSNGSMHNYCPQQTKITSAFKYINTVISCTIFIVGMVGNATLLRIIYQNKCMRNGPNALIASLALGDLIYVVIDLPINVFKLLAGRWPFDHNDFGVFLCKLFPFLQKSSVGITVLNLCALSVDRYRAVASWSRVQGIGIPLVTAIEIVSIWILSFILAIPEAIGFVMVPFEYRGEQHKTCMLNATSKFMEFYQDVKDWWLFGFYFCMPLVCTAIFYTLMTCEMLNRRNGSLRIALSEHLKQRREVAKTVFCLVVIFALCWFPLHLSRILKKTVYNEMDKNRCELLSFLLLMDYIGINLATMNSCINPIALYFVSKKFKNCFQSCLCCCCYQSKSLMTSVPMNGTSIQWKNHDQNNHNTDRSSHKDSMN

[3] = target: Endothelin-1 receptor (Homo sapiens) (UniProt P25101); assay: Selectivity towards endothelin A receptor in human.
[4] = Half life period was determined; format: ADME, organism-based; conditions: rat, in vivo; method in brief: as §1
[5] = Compound was evaluated for area under the curve expressed as (h*ug/ml); format: ADME, organism-based; design: concentration or dose not given beside the values; conditions: rat, in vivo; method in brief: as §1
[6] = Compound was evaluated for oral bioavailability in rats; conditions: rat, in vivo
[7] = target: T2, Endothelin-1 receptor (Rattus norvegicus) (UniProt P26684); assay: Selectivity towards endothelin A receptor in rat.
T2 sequence (whole entry): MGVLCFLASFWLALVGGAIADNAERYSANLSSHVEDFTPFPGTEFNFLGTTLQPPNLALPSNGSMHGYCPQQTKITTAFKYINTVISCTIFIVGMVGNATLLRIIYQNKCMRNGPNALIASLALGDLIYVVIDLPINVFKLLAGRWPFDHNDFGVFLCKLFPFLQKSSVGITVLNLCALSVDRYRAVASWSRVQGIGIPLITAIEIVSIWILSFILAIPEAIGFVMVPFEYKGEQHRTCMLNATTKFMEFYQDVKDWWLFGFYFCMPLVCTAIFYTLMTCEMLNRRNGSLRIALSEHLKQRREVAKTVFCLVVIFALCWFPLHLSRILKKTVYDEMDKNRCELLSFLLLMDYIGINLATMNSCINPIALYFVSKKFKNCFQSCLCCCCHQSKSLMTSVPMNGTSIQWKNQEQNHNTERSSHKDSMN

[8] = target: Endothelin receptor (Rattus norvegicus) (UniProt P26684+P21451); assay: Selectivity for endothelin A receptor over endothelin receptor B; format: protein assay
[9] = target: T3, Endothelin-1 receptor (Rattus norvegicus, UniProt P26684); assay: Binding affinity towards Endothelin A receptor
T3 sequence (P26684 whole entry): T2 sequence (whole entry)

[10] = Half life period was evaluated in rat; 0.5-1.0; format: ADME, organism-based; conditions: in vivo
[11] = Maximal plasma concentration in rat after oral administration at 50 mg/kg; format: ADME, organism-based; design: dose 50 mg/kg, route oral; method in brief: as §1

Endothelin receptor (Rattus norvegicus), sequence (P21451 whole entry, looked up, one chain of several): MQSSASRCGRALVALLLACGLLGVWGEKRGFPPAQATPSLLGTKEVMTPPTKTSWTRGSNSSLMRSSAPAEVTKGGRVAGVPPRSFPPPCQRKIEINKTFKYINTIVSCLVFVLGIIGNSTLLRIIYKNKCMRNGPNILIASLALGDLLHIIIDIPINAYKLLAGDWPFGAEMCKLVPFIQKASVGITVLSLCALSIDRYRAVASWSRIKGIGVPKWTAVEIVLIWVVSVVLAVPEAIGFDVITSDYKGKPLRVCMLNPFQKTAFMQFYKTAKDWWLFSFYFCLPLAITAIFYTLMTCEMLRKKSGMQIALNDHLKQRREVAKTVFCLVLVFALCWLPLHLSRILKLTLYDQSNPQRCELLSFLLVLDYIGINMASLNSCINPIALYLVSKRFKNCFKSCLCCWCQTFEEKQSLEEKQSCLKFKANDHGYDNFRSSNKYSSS

Cc1cc(C)c(OC2CC2)c(C)c1NC(=O)c1sccc1S(=O)(=O)Nc1onc(C)c1Cl
Cmax [1]: 6100 ng/mL

CC(=O)c1cc(C)cc(C)c1NC(=O)c1sc(C)cc1S(=O)(=O)Nc1onc(C)c1Cl
IC50 [2]: 0.21 nM | Selectivity [3]: 4500 | half-life [4]: 2.7 h | AUC [5]: 327000 ng·h/mL | Cmax [1]: 68900 ng/mL | bioavailability [6]: 49%

COc1c(C)cc(C)c(NC(=O)c2sccc2S(=O)(=O)Nc2onc(C)c2Cl)c1C
Cmax [1]: 4000 ng/mL

Cc1cc(C)c(NC(=O)c2sccc2S(=O)(=O)Nc2onc(C)c2Cl)c(C(=O)N(C)CC(C)(C)C)c1
IC50 [2]: 0.68 nM | Selectivity [3]: 15900

CCCCN(CCCC)C(=O)CN1C[C@H](c2ccc3c(c2)OCO3)[C@@H](C(=O)O)[C@@H]1c1ccc(OC)cc1
bioavailability [6]: 60%

Cc1cc(C)c(NC(=O)c2sccc2S(=O)(=O)Nc2onc(C)c2Cl)c(Cl)c1
IC50 [2]: 0.09 nM | Selectivity [3]: 166000 | half-life [4]: 2.6 h | AUC [5]: 172000 ng·h/mL | Cmax [1]: 47500 ng/mL

Cc1cc(C)c(N(C)C)c(C)c1NC(=O)c1sccc1S(=O)(=O)Nc1onc(C)c1Cl
Cmax [1]: 3200 ng/mL

Cc1cc(C)c(NC(=O)c2sccc2S(=O)(=O)Nc2onc(C)c2Cl)c(C)c1
IC50 [2]: 0.15 nM | Selectivity [3]: 7000

Cc1cc(C)c(NC(=O)c2sccc2S(=O)(=O)Nc2onc(C)c2Cl)c(C(=O)C(C)C)c1
IC50 [2]: 0.11 nM | Selectivity [7]: 144000 | Cmax [1]: 59200 ng/mL

Cc1cc(C)c(NC(=O)c2sccc2S(=O)(=O)Nc2onc(C)c2Cl)c(S(=O)(=O)C(C)C)c1
IC50 [2]: 0.05 nM | Selectivity [3]: 8800

C/C(=N\O)c1cc(C)cc(C)c1NC(=O)c1sccc1S(=O)(=O)Nc1onc(C)c1Cl
IC50 [2]: 0.02 nM | Selectivity [3]: 24500 | half-life [4]: 5.2 h | AUC [5]: 39500 ng·h/mL | Cmax [1]: 6920 ng/mL

CC(C)C[C@@H]1NC(=O)[C@@H](C(C)C)NC(=O)[C@@H]2CCCN2C(=O)[C@@H](CC(=O)O)NC(=O)[C@@H](Cc2c[nH]c3ccccc23)NC1=O [BQ-123] (cyclo(L[dW][dD]P[dV]))
IC50 [2]: 22 nM | Selectivity [8]: 818

Cc1cc(C)c(NC(=O)c2sccc2S(=O)(=O)Nc2onc(C)c2Cl)c(C(=O)N(C)C)c1
IC50 [2]: 0.07 nM | Selectivity [3]: 12300 | half-life [4]: 1.19 h | AUC [5]: 27200 ng·h/mL | Cmax [1]: 10900 ng/mL

Cc1cc(C)c(NC(=O)c2sccc2S(=O)(=O)Nc2onc(C)c2Cl)c(C(=O)C2CCCCC2)c1
IC50 [2]: 1.37 nM | Selectivity [3]: 13000

CC(=O)OCc1c(C)cc(C)c(NC(=O)c2sccc2S(=O)(=O)Nc2onc(C)c2Cl)c1C
Cmax [1]: 3800 ng/mL

CCC(=O)c1cc(C)cc(C)c1NC(=O)c1sccc1S(=O)(=O)Nc1onc(C)c1Cl
IC50 [2]: 0.06 nM | Selectivity [3]: 214000

CCCCc1ccc2c(n1)[C@@H](c1ccc(OC)cc1C[C@H](C)C(=O)O)[C@H](C(=O)O)[C@H]2c1ccc2c(c1)OCO2
Selectivity [8]: 3 | Ki [9]: 0.034 nM | bioavailability [6]: 40%

Cc1cc(C)c(NC(=O)c2sccc2S(=O)(=O)Nc2onc(C)c2Cl)c(-c2ccccc2)c1
IC50 [2]: 1.47 nM | Selectivity [3]: 1900

Cc1cc(C)c(NC(=O)c2sccc2S(=O)(=O)Nc2onc(C)c2Cl)c(C(=O)c2ccccc2)c1
IC50 [2]: 0.39 nM | Selectivity [3]: 46000 | half-life [4]: 3.95 h | AUC [5]: 141000 ng·h/mL | Cmax [1]: 33400 ng/mL

CC(C)C[C@@H]1NC(=O)[C@@H](c2cccs2)NC(=O)[C@H](CC(=O)[O-])NC(=O)[C@H](CC(=O)N2CCN(c3ccccc3)CC2)NC(=O)[C@@H](CC(=O)[O-])NC(=O)[C@@H](Cc2c[nH]c3ccccc23)NC1=O.[Na+].[Na+] (cyclo(D(Piperazinyl(4-Ph))D[dGly(2-thienyl)]L[dW][dD]))
Selectivity [8]: 540 | half-life [10]: 1 h

CCCS(=O)(=O)c1cc(C)cc(C)c1NC(=O)c1sccc1S(=O)(=O)Nc1onc(C)c1Cl
IC50 [2]: 0.06 nM | Selectivity [3]: 6100 | half-life [4]: 1.3 h | AUC [5]: 5900 ng·h/mL | Cmax [1]: 2900 ng/mL

Cc1cc(C)c(S(N)(=O)=O)c(C)c1NC(=O)c1sccc1S(=O)(=O)Nc1onc(C)c1Cl
Cmax [1]: 2900 ng/mL

CC(=O)c1c(C)c(C)cc(C)c1NC(=O)c1sccc1S(=O)(=O)Nc1onc(C)c1Cl
IC50 [2]: 0.02 nM | Selectivity [3]: 1.18e+06 | half-life [4]: 1.68 h | AUC [5]: 53800 ng·h/mL | Cmax [1]: 10800 ng/mL

Cc1cc(C)c(NC(=O)c2sccc2S(=O)(=O)Nc2onc(C)c2Cl)c(C)c1C#N
Cmax [1]: 17300 ng/mL

Cc1cc(-c2ncco2)cc(C)c1NC(=O)c1sccc1S(=O)(=O)Nc1onc(C)c1Cl
IC50 [2]: 1.27 nM | Selectivity [3]: 1900

Cc1cc(C)c(NC(=O)c2sccc2S(=O)(=O)Nc2onc(C)c2Cl)c(-c2ncco2)c1
IC50 [2]: 0.08 nM | Selectivity [3]: 119000 | half-life [4]: 5.3 h | AUC [5]: 362000 ng·h/mL | Cmax [1]: 66000 ng/mL

Cc1cc(C)c(NC(=O)c2sccc2S(=O)(=O)Nc2onc(C)c2Cl)c(C#N)c1C
IC50 [2]: 0.05 nM | Selectivity [3]: 608000 | half-life [4]: 5.11 h | AUC [5]: 373000 ng·h/mL | Cmax [1]: 45700 ng/mL

CCC(=O)c1c(C)c(C)cc(C)c1NC(=O)c1sccc1S(=O)(=O)Nc1onc(C)c1Cl
IC50 [2]: 0.03 nM | Selectivity [3]: 216000 | half-life [4]: 1.47 h | AUC [5]: 24300 ng·h/mL | Cmax [1]: 13000 ng/mL

Cc1cc(C)c(NS(C)(=O)=O)c(C)c1NC(=O)c1sccc1S(=O)(=O)Nc1onc(C)c1Cl
Cmax [1]: 2800 ng/mL

CCCc1c(O)c(C(C)=O)cc(C(C)=O)c1NC(=O)c1sccc1S(=O)(=O)Nc1onc(C)c1Cl
IC50 [2]: 12.4 nM | Selectivity [7]: 1000

Cc1cc(C)c(NC(=O)c2sccc2S(=O)(=O)Nc2onc(C)c2Cl)c(C)c1CO
Cmax [1]: 2400 ng/mL

Cc1cc(C)c(NC(=O)c2sccc2S(=O)(=O)Nc2onc(C)c2Cl)c(C(=O)C2CC2)c1
IC50 [2]: 0.03 nM | Selectivity [3]: 331000 | half-life [4]: 5.4 h | AUC [5]: 365000 ng·h/mL | Cmax [1]: 53400 ng/mL

Cc1cc(C)c(NC(=O)c2sccc2S(=O)(=O)Nc2onc(C)c2Cl)c(S(C)(=O)=O)c1
IC50 [2]: 0.03 nM | Selectivity [3]: 325000 | half-life [4]: 1.7 h | AUC [5]: 28200 ng·h/mL | Cmax [11]: 10300 ng/mL

CO/N=C(\C)c1cc(C)cc(C)c1NC(=O)c1sccc1S(=O)(=O)Nc1onc(C)c1Cl
IC50 [2]: 0.04 nM | Selectivity [3]: 56000 | half-life [4]: 1.2 h | AUC [5]: 33500 ng·h/mL | Cmax [1]: 13800 ng/mL

COc1cc(OC)nc(O[C@H](C(=O)O)C(OC)(c2ccccc2)c2ccccc2)n1
Selectivity [8]: 60 | Ki [9]: 6 nM

Cc1cc(C)c(NC(=O)c2sccc2S(=O)(=O)Nc2onc(C)c2C)c(C#N)c1C
IC50 [2]: 0.08 nM | Selectivity [3]: 328000 | half-life [4]: 5.3 h | AUC [5]: 667000 ng·h/mL | Cmax [1]: 85800 ng/mL

Cc1cc(C)c(NC(=O)c2sccc2S(=O)(=O)Nc2onc(C)c2Cl)c(C(=O)O)c1
IC50 [2]: 2.62 nM | Selectivity [3]: 600
